Reference: ChEMBL document CHEMBL1154599 (J Med Chem, 2009)

Key:
[1] = organism: Rattus norvegicus; assay: Selectivity index, ratio of IC50 for rat MAO-A to IC50 for rat MAO-B
Summary of the method: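 Ratio of IC50 values from rat brain mitochondrial radioenzymatic assays: MAO-A with [14C]5-HT 5 μM, 30 min, and MAO-B with [14C]PEA 0.5 μM, 10 min. Both after 30 min preincubation with compound at 37 °C.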

[2] = molecular target: T1, Amine oxidase [flavin-containing] B (Rattus norvegicus, UniProt P19643); assay: Inhibition of MAO-B from Wistar rat brain by radioenzymatic assay
T1 sequence (P19643 whole entry): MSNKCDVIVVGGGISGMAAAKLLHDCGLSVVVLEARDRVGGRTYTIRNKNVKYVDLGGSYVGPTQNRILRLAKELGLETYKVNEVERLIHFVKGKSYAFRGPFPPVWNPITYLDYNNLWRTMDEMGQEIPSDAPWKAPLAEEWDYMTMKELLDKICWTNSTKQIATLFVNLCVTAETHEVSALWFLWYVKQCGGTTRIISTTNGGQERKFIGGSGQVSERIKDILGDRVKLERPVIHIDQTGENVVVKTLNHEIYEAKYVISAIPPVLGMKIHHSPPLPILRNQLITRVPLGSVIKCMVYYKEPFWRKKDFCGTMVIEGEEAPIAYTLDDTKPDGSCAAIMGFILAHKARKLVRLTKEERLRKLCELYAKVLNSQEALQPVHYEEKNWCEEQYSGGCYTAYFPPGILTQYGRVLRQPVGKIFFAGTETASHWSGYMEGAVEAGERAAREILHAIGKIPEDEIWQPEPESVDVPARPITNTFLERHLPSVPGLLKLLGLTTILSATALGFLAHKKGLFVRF
Summary of the method: (§1)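 Crude mitochondrial fraction from male Wistar rat brain (150-175 g), 500 μg protein in 0.1 M phosphate pH 7.40. Preincubated 30 min at 37 °C with compound. Substrate then added: [14C]5-HT 5 μM for 30 min (MAO-A) or [14C]PEA 0.5 μM for 10 min (MAO-B), 37 °C. Stopped with acid, deaminated metabolites extracted into ether or toluene, counted by scintillation.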

[3] = molecular target: T2, Amine oxidase [flavin-containing] A (Rattus norvegicus, UniProt P21396); assay: Inhibition of MAO-A from Wistar rat brain by radioenzymatic assay; summary of the method: as §1
T2 sequence (P21396 whole entry): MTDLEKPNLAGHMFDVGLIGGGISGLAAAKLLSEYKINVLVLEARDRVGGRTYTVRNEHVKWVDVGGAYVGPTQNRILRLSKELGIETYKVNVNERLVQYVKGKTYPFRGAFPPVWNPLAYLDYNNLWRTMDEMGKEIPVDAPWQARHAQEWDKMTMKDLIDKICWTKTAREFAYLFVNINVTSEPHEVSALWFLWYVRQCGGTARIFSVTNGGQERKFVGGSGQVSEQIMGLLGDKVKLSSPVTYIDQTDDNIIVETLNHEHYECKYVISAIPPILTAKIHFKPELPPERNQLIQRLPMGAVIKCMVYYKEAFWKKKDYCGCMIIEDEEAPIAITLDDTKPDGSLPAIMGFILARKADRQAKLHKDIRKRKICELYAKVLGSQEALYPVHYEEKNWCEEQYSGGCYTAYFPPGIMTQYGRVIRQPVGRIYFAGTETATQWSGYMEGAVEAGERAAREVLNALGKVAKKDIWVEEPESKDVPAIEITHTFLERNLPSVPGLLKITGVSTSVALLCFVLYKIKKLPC

[4] = Permeability across PAMPA membrane assessed as retention at 617 uM by HDM-PAMPA assay; assay type: ADME
Summary of the method: (§2)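 HDM-PAMPA on polycarbonate filters coated with hexadecane (applied in hexane, which was evaporated). Donor at 617 μM in 0.1 M phosphate pH 6.8 with 5% DMSO, same pH in donor and acceptor. Incubated 5 h at room temperature with shaking at 75 rpm. Compartments quantified by HPLC. Pe, retention R and CA(t)/CD(0) calculated by equations 1-2. Quadruplicate.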

[5] = Permeability across PAMPA membrane assessed as permeability coefficient at 617 uM by HDM-PAMPA assay; assay type: ADME; summary of the method: as §2
[6] = Permeability across PAMPA membrane assessed as amount of drug reaching acceptor compartment at 617 uM by HDM-PAMPA assay; assay type: ADME; summary of the method: as §2
[7] = Octanol-water partition coefficient, log P calculated with Bioloom (BioByte)
[8] = molecular target: T2, Amine oxidase [flavin-containing] A; assay: Inhibition of MAO-A from Wistar rat brain at 10 uM by radioenzymatic assay

| Ratio IC50 [1] | IC50 [2] | IC50 [3] | SMILES | also measured |
| --- | --- | --- | --- | --- |
| 127 |  |  | NCCc1cc(=O)oc2cc(OCc3cccc(Cl)c3)ccc12 |  |
| 0.9 | 230 nM | 200 nM | N#CCc1cc(=O)oc2cc(OCc3ccccc3)ccc12 |  |
|  |  |  | Cc1cc(=O)oc2cc(OCc3cccc(Cl)c3)ccc12 | permeability [4]: 72%; log Pe [5]: -4.13 cm/s; permeability [6]: 3.7%; logP [7]: 4.73 |
|  | 210 nM |  | C[C@H](Nc1cc(=O)oc2cc(OCc3cccc(Cl)c3)ccc12)C(N)=O | inhibition at 10 µM [8]: 35% |
| > 28 | 3600 nM | > 100000 nM | O=c1cc(CNCc2ccccc2)c2ccc(OCc3cccc(Cl)c3)cc2o1 |  |
| 13 | 2000 nM | 26500 nM | NC(=O)Cc1cc(=O)oc2cc(OCc3ccncc3)ccc12 |  |
| 56 | 1800 nM | 100000 nM | CN(C)Cc1cc(=O)oc2cc(OCc3ccccc3)ccc12 |  |
| 40 | 200 nM | 8000 nM | NC(=O)Cc1cc(=O)oc2cc(OCc3ccccc3)ccc12 |  |
| 226 | 100 nM | 22600 nM | CCNCc1cc(=O)oc2cc(OCc3cccc(F)c3)ccc12 |  |
| 187 | 15 nM | 2800 nM | CNC(=O)Cc1cc(=O)oc2cc(OCc3ccccc3)ccc12 |  |
| > 117 | 850 nM | > 100000 nM | NC(=O)[C@@H]1CCCN1Cc1cc(=O)oc2cc(OCc3cccc(F)c3)ccc12 |  |
|  | > 10000 nM | > 100000 nM | CCCCNC(=O)Cc1cc(=O)oc2cc(OCc3cccc(Cl)c3)ccc12 |  |
| 58 | 400 nM | 23100 nM | CN(C)C(=O)Cc1cc(=O)oc2cc(OCc3ccccc3)ccc12 |  |
| > 13 | 8000 nM | > 100000 nM | CN(Cc1ccccc1)Cc1cc(=O)oc2cc(OCc3cccc(Cl)c3)ccc12 |  |
| 6 | 16100 nM | 99800 nM | NC(=O)[C@@H]1CCCN1c1cc(=O)oc2cc(OCc3ccccc3)ccc12 |  |
| 63 | 100 nM | 6260 nM | CC(C(N)=O)c1cc(=O)oc2cc(OCc3ccccc3)ccc12 (racemic) |  |
| 24 | 3800 nM | 91000 nM | CC(C)NCc1cc(=O)oc2cc(OCc3cccc(F)c3)ccc12 |  |
| 133 | 15 nM | 2000 nM | NCc1cc(=O)oc2cc(OCc3cccc(Cl)c3)ccc12 |  |
| 20 | 100 nM | 2000 nM | CC(C(N)=O)c1cc(=O)oc2cc(OCc3cccc(F)c3)ccc12 (racemic) |  |
| > 196 | 510 nM | > 100000 nM | CN(C)Cc1cc(=O)oc2cc(OCc3cccc(F)c3)ccc12 |  |
|  | > 10000 nM | > 100000 nM | NCCNC(=O)Cc1cc(=O)oc2cc(OCc3cccc(Cl)c3)ccc12 |  |
|  | 9600 nM |  | NC(=O)[C@@H]1CCCN1c1cc(=O)oc2cc(OCc3cccc(Cl)c3)ccc12 | inhibition at 10 µM [8]: 5% |

| Ratio IC50 [1] | IC50 [2] | IC50 [3] | SMILES | also measured |
| --- | --- | --- | --- | --- |
| 147 | 680 nM | 100000 nM | C[C@H](Nc1cc(=O)oc2cc(OCc3ccccc3)ccc12)C(N)=O |  |
| 550 | 28 nM | 15400 nM | CNCc1cc(=O)oc2cc(OCc3ccccc3)ccc12 |  |
|  | 18 nM |  | CNCc1cc(=O)oc2cc(OCc3cccc(F)c3)ccc12 |  |
| 29 | 16 nM | 470 nM | N#CCc1cc(=O)oc2cc(OCc3cccc(Cl)c3)ccc12 |  |
| 1400 |  |  | NC(=O)Cc1cc(=O)oc2cc(OCc3cccc(F)c3)ccc12 |  |
| > 20 | 5000 nM | > 100000 nM | O=C(Cc1cc(=O)oc2cc(OCc3cccc(Cl)c3)ccc12)NCc1ccccc1 |  |
| 92 | 380 nM | 35000 nM | NC(=O)[C@@H]1CCCN1Cc1cc(=O)oc2cc(OCc3ccccc3)ccc12 |  |
| 247 |  |  | CNCCc1cc(=O)oc2cc(OCc3cccc(Cl)c3)ccc12 |  |
| 16 | 1300 nM | 21000 nM | NC(=O)Cc1cc(=O)oc2cc(OCc3cccnc3)ccc12 |  |
| 4 | 1000 nM | 4270 nM | NC(=O)Cc1cc(=O)oc2cc(OCc3cccc(O)c3)ccc12 |  |
| 56 | 460 nM | 25900 nM | CN(C)CCc1cc(=O)oc2cc(OCc3ccccc3)ccc12 |  |
|  | > 10000 nM | > 100000 nM | CCCCN(C)C(=O)Cc1cc(=O)oc2cc(OCc3cccc(Cl)c3)ccc12 |  |
| 210 | 21 nM | 4400 nM | NCc1cc(=O)oc2cc(OCc3ccccc3)ccc12 |  |
| 13 | 1800 nM | 22700 nM | C[C@H](NCc1cc(=O)oc2cc(OCc3ccccc3)ccc12)C(N)=O |  |
| > 42 | 2400 nM | > 100000 nM | NC(=O)[C@H](CO)Nc1cc(=O)oc2cc(OCc3cccc(Cl)c3)ccc12 |  |
| 270 | 20 nM | 5400 nM | CNCc1cc(=O)oc2cc(OCc3ccc4c(c3)OCO4)ccc12 |  |
| 28 | 90 nM | 2500 nM | NNC(=O)Cc1cc(=O)oc2cc(OCc3cccc(Cl)c3)ccc12 |  |
| 867 | 30 nM | 26000 nM | NC(=O)Cc1cc(=O)oc2cc(OCc3cccc(Cl)c3)ccc12 |  |
| > 2400 |  |  | CN(C)C(=O)Cc1cc(=O)oc2cc(OCc3cccc(Cl)c3)ccc12 |  |
| 21 | 24 nM | 500 nM | CNC(=O)Cc1cc(=O)oc2cc(OCc3cccc(Cl)c3)ccc12 |  |
| 45 | 1120 nM | 50800 nM | CN(C)Cc1cc(=O)oc2cc(OCc3cccc(Cl)c3)ccc12 |  |
| 36 |  | 1440 nM | NNC(=O)Cc1cc(=O)oc2cc(OCc3ccccc3)ccc12 |  |
